The source of these data is ChEMBL document CHEMBL1165985, “Dihydro-beta-agarofuran sesquiterpenes and pentacyclic triterpenoids from the root bark of Osyris lanceolata” (2010).

Test [1] relates to Radical scavenging activity. As to the kind of experiment: Antioxidant activity assessed as DPPH radical scavenging activity after 30 mins. It is filed as functional. In outline:
(§1)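 Semiquantitative TLC-based DPPH radical scavenging, followed over an 8 h period with readings at 30 min, 2 h and 8 h. Activity is expressed as the minimum inhibitory quantity (MIQ, µg) on the plate. Run in duplicate.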

Test [2] concerns Radical scavenging activity. As to the kind of experiment: Antioxidant activity assessed as DPPH radical scavenging activity after 2 hrs. The test is classed as functional. In outline:
as §1

Test [3] relates to Radical scavenging activity. Kind of test: Antioxidant activity assessed as DPPH radical scavenging activity after 8 hrs. The test is classed as functional. The essentials: as §1
Test [4] relates to Bacillus subtilis. Kind of test: Antimicrobial activity against Bacillus subtilis ATCC 6633 by agar overlay technique. It is filed as functional. The essentials: (§2)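 Adapted agar overlay technique. Strains came from a university microbiology collection. Media were nutrient broth, nutrient agar, mycological peptone and Sabouraud dextrose agar.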
Test [5] concerns Staphylococcus aureus. Kind of test: Antimicrobial activity against Staphylococcus aureus ATCC 9144 by agar overlay technique. It is filed as functional. The essentials: as §2
For test [6], the system named is Pseudomonas aeruginosa. As to the kind of experiment: Antimicrobial activity against Pseudomonas aeruginosa NCTC 10332 by agar overlay technique. The test is classed as functional. The essentials:
as §2

The next test relates to Escherichia coli. As to the kind of experiment: Antimicrobial activity against Escherichia coli ATCC 11229 by agar overlay technique. It is filed as functional. In outline:
as §2

The subject of another test is Candida albicans. Kind of test: Antimicrobial activity against Candida albicans ATCC 10231 by agar overlay technique. It is filed as functional. In outline: as §2
For test [7], the system named is Bacillus subtilis. As to the kind of experiment: Antimicrobial activity against Bacillus subtilis ATCC 6633 at 100 ug by agar overlay technique. The test is classed as functional, organism-based.
For test [8], the system named is Staphylococcus aureus. As to the kind of experiment: Antimicrobial activity against Staphylococcus aureus ATCC 9144 at 100 ug by agar overlay technique. It is filed as functional, organism-based.
In test [9] the test system is Pseudomonas aeruginosa. As to the kind of experiment: Antimicrobial activity against Pseudomonas aeruginosa NCTC 10332 at 100 ug by agar overlay technique. It is filed as functional, organism-based.

Each structure is given as a SMILES string. Calls of active or inactive are those of the source. The rule behind the calls is not given here.

Turning to `O=C(O)c1cc(O)c(O)c(O)c1`, the MIC in test [1], in test [2] and in test [3] was 0.01 µg throughout.

For the molecule `C[C@@H]1CC(=O)[C@H](OC(=O)c2ccoc2)[C@@]2(C)[C@@H](OC(=O)c3ccoc3)C[C@@H]3C[C@]12OC3(C)C`, the MIC came to 10 µg in the test on Bacillus subtilis [4]; 50 µg against Staphylococcus aureus [5]; 10 µg against Pseudomonas aeruginosa [6]; 10 µg in the test with Escherichia coli; 0.5 µg against Candida albicans; 10 µg in test [2]. For the same molecule, the MIC in test [3] turned out to be 10 µg. Besides, the MIC entry in test [1] is “inactive”.

In the case of `O=C1O[C@H]([C@@H](O)CO)C(O)=C1O`, the MIC in [1] turned out to be 10 µg; in [2], 0.5 µg; in [3] it was 0.01 µg.

Consider `CC1=CC(=O)[C@H](OC(=O)c2ccoc2)[C@@]2(C)[C@@H](OC(=O)c3ccoc3)C[C@@H]3C[C@]12OC3(C)C`, for which the MIC is 50 µg in the test with Escherichia coli, 10 µg against Candida albicans, 50 µg in [2] and 10 µg in test [3]. Also, the result in the test on Bacillus subtilis [7], in the test with Staphylococcus aureus [8] and in the test with Pseudomonas aeruginosa [9] was inactive. Besides, in [1], the MIC entry was “inactive”.

For `C=C(C)[C@@H]1CC[C@]2(C)[C@H](CC=C3[C@@H]4C[C@](C)(C(=O)O)CC[C@]4(C)CC[C@]32C)[C@@]1(C)CCC(=O)O`, the MIC in the test with Bacillus subtilis [4] stood at 0.01 µg; in the test on Staphylococcus aureus [5] it was 0.001 µg; in the test with Pseudomonas aeruginosa [6] it was 0.01 µg; with Escherichia coli, 0.01 µg; in the test with Candida albicans, 0.001 µg; in test [3], 10 µg. Further, the MIC entry in test [1] and in [2] was “inactive” throughout.

Take `O=C(N[C@H](CO)[C@H](O)c1ccc([N+](=O)[O-])cc1)C(Cl)Cl` [CHLORAMPHENICOL]: the MIC in the test with Bacillus subtilis [4], in the test with Staphylococcus aureus [5], in the test with Pseudomonas aeruginosa [6] and with Escherichia coli was 0.001 µg each time.

As for `C[C@H]1C(=O)CC[C@@H]2[C@]1(C)CC[C@H]1[C@@]2(C)CC[C@@]2(C)[C@H]3C[C@@](C)(C(=O)O)CC[C@]3(C)CC[C@]12C` [OCTANDRONIC ACID], the MIC against Bacillus subtilis [4] turned out to be 0.01 µg; with Staphylococcus aureus [5] it was 0.5 µg; in the test with Pseudomonas aeruginosa [6], 0.01 µg; in the test on Escherichia coli, 0.01 µg; in the test on Candida albicans, 0.01 µg; in test [3], 10 µg. Also, the MIC result in [1] and in test [2] was “inactive” each time.

In the case of `C[C@@H]1CC[C@H](OC(=O)c2ccoc2)[C@@]2(C)[C@@H](OC(=O)c3ccoc3)C[C@@H]3C[C@]12OC3(C)C`, the MIC against Bacillus subtilis [4] came out at 0.5 µg; against Staphylococcus aureus [5] it was 10 µg; against Pseudomonas aeruginosa [6] it was 0.5 µg; with Escherichia coli, 10 µg; in the test on Candida albicans, 0.01 µg; in test [2] it was 10 µg. In test [3], the MIC was found to be 10 µg. Moreover, the MIC result in test [1] was “inactive”.

For `Clc1ccc(COC(Cn2ccnc2)c2ccc(Cl)cc2Cl)c(Cl)c1` (stereo unspecified) [MICONAZOLE], in the test with Candida albicans, the MIC was 0.001 µg.
